Source: ChEMBL document CHEMBL1134600, “Synthesis and evaluation of cryptolepine analogues for their potential as new antimalarial agents” (J Med Chem, 2001)
Values joined by “and” are separate entries in the source; they are usually repeats but may differ in a detail not shown here. Identical values can stand only once.

test system: A549; test: Cytotoxicity against A549 cells when the drug is exposed for a time of 1 hr; assay type: functional, cell-based; conditions: Homo sapiens, A549, 1 h

SMILES	IC50
C[n+]1c2ccccc2cc2[n-]c3c([N+](=O)[O-])cccc3c21	> 100 µM
C[n+]1c2ccccc2cc2[nH]c3ccccc3c21 [CRYPTOLEPTINE IODIDE]	61.4 µM
CC(=O)Nc1ccc2[n-]c3cc4ccccc4[n+](C)c3c2c1	> 100 µM
C[n+]1c2ccccc2cc2[n-]c3c([N+](=O)[O-])cc([N+](=O)[O-])cc3c21	> 100 µM
C[n+]1c2ccc(Br)cc2cc2[nH]c3ccccc3c21.[I-]	> 100 µM
C[n+]1c2ccccc2cc2[n-]c3ccc([N+](=O)[O-])cc3c21	35.6 µM

test system: A549; test: Cytotoxicity against A549 cells when the drug is exposed for a time of 96 hrs; assay type: functional, cell-based; conditions: Homo sapiens, A549, 96 h

SMILES	IC50
C[n+]1c2ccccc2cc2[nH]c3ccccc3c21 [CRYPTOLEPTINE IODIDE]	0.55 µM
CC(=O)Nc1ccc2[n-]c3cc4ccccc4[n+](C)c3c2c1	5.04 µM
C[n+]1c2ccc(Br)cc2cc2[nH]c3ccccc3c21.[I-]	2.07 µM

test system: DLD-1; test: Cytotoxicity against DLD-1 cells when the drug is exposed for a time of 1 hr; assay type: functional, cell-based; conditions: Homo sapiens, DLD-1, 1 h

SMILES	IC50
C[n+]1c2ccccc2cc2[n-]c3c([N+](=O)[O-])cccc3c21	> 100 µM
C[n+]1c2ccccc2cc2[nH]c3ccccc3c21 [CRYPTOLEPTINE IODIDE]	93 µM
CC(=O)Nc1ccc2[n-]c3cc4ccccc4[n+](C)c3c2c1	> 100 µM
C[n+]1c2ccccc2cc2[n-]c3c([N+](=O)[O-])cc([N+](=O)[O-])cc3c21	> 100 µM
C[n+]1c2ccc(Br)cc2cc2[nH]c3ccccc3c21.[I-]	> 100 µM
C[n+]1c2ccccc2cc2[n-]c3ccc([N+](=O)[O-])cc3c21	48.9 µM

test system: MAC15A; test: Cytotoxicity against MAC15a cells when the drug is exposed for a time of 1 hr; assay type: functional, cell-based; conditions: Mus musculus

SMILES	IC50
C[n+]1c2ccccc2cc2[nH]c3ccc(Br)cc3c21.[I-]	66.2 µM
C[n+]1c2ccccc2cc2[n-]c3c([N+](=O)[O-])cccc3c21	> 100 µM
C[n+]1c2ccccc2c(Cl)c2[nH]c3cc(Br)ccc3c21	23.1 µM
C[n+]1c2ccccc2cc2[nH]c3ccccc3c21 [CRYPTOLEPTINE IODIDE]	67.2 µM
CC(=O)Nc1ccc2[n-]c3cc4ccccc4[n+](C)c3c2c1	> 100 µM
C[n+]1c2ccccc2c(Cl)c2[nH]c3ccccc3c21	30.5 µM
C[n+]1c2ccccc2cc2[n-]c3c([N+](=O)[O-])cc([N+](=O)[O-])cc3c21	28.5 µM
C[n+]1c2ccc(Br)cc2cc2[nH]c3ccccc3c21.[I-]	> 100 µM
C[n+]1c2ccccc2cc2[n-]c3ccc([N+](=O)[O-])cc3c21	35.4 µM
C[n+]1c2ccccc2c(Cl)c2[nH]c3cc(Cl)ccc3c21	14.4 µM

test system: MAC15A; test: Cytotoxicity against MAC15a cells when the drug is exposed for a time of 96 hr; assay type: functional, cell-based; conditions: Mus musculus

SMILES	IC50
C[n+]1c2ccccc2cc2[nH]c3ccccc3c21 [CRYPTOLEPTINE IODIDE]	9.65 µM
CC(=O)Nc1ccc2[n-]c3cc4ccccc4[n+](C)c3c2c1	15.5 µM
C[n+]1c2ccc(Br)cc2cc2[nH]c3ccc(Br)cc3c21.[I-]	6.04 µM
C[n+]1c2ccc(Br)cc2cc2[nH]c3ccccc3c21.[I-]	5.79 µM

test system: Mus musculus; test: Inhibitory activity against Plasmodium berghei (ANKA) in mice at a dose of 20 mg/kg for 4 days; assay type: functional; set-up: scale not given: the % may be the effect or the level left; conditions: not given
Summary of the method: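 Peters' 4-day suppressive test. Female BALB/c mice (18-20 g) were inoculated iv with 1 × 10⁷ P. berghei ANKA-infected erythrocytes. Drug was given ip in 0.2 mL daily for 4 consecutive days, 5 mice per group, with chloroquine diphosphate as positive control. Blood smears were taken on day 5. % suppression of parasitemia was calculated against untreated infected controls for each dose.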

SMILES	Activity
C[n+]1c2ccccc2cc2[n-]c3c([N+](=O)[O-])cccc3c21	11.9% and 23.5%
CC(=O)Nc1ccc2[n-]c3cc4ccccc4[n+](C)c3c2c1	13.3% and 14.7%
C[n+]1c2ccccc2cc2[n-]c3c([N+](=O)[O-])cc([N+](=O)[O-])cc3c21	20.3% and 30.2%

test system: Plasmodium falciparum; test: In vitro inhibitory activity against chloroquine-resistant Plasmodium falciparum K1; assay type: functional, organism-based; conditions: not given
Summary of the method: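 Early ring-stage parasites in human A+ erythrocytes, RPMI 1640 with A+ serum and glucose. Twofold serial dilutions in duplicate from DMSO stocks (final DMSO ≤0.5%), 2.5% hematocrit, 1% parasitemia. Incubated 48 h at 37 °C under 93% N2/3% O2/4% CO2. Growth read as parasite lactate dehydrogenase activity (APAD/NBT reagent, 15 min, OD 550 nm). IC50 by linear regression, at least three separate determinations.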

SMILES	IC50
C[n+]1c2ccccc2cc2[nH]c3ccc(Br)cc3c21.[I-]	0.26 µM
C[n+]1c2ccccc2cc2[n-]c3c([N+](=O)[O-])cccc3c21	6.92 µM
C[n+]1c2ccccc2c(Cl)c2[nH]c3cc(Br)ccc3c21	7.18 µM
C[n+]1c2ccccc2cc2[nH]c3ccccc3c21 [CRYPTOLEPTINE IODIDE]	0.44 µM
CC(=O)Nc1ccc2[n-]c3cc4ccccc4[n+](C)c3c2c1	0.52 µM
O=C(O)c1c2nc3ccccc3c-2[nH]c2ccccc12	> 100 µM
C[n+]1c2ccccc2c(Cl)c2[nH]c3ccccc3c21	0.24 µM
C[n+]1c2ccc(Br)cc2cc2[nH]c3ccc(Br)cc3c21.[I-]	0.049 µM
NC(=O)c1c2nc3ccccc3c-2[nH]c2ccccc12	> 100 µM
C[n+]1c2ccccc2cc2[n-]c3c([N+](=O)[O-])cc([N+](=O)[O-])cc3c21	0.65 µM
C[n+]1c2ccc(Br)cc2cc2[nH]c3ccccc3c21.[I-]	0.26 µM
C[n+]1c2ccccc2cc2[n-]c3ccc([N+](=O)[O-])cc3c21	0.65 µM
C[n+]1c2ccccc2c(Cl)c2[nH]c3ccc(Cl)cc3c21	7.62 µM
C[n+]1c2ccc(Br)cc2c(Cl)c2[nH]c3ccccc3c21	4.75 µM
c1ccc2nc3c(cc2c1)[nH]c1ccccc13 [QUINDOLINE]	> 100 µM
C[n+]1c2ccccc2c(Cl)c2[nH]c3cc(Cl)ccc3c21	27 µM

target: T1, Histidine-rich protein PFHRP-II (Plasmodium falciparum) (UniProt P05227); test: Inhibition of beta-hematin formation; No; assay type: functional; conditions: not given
T1 sequence (whole entry): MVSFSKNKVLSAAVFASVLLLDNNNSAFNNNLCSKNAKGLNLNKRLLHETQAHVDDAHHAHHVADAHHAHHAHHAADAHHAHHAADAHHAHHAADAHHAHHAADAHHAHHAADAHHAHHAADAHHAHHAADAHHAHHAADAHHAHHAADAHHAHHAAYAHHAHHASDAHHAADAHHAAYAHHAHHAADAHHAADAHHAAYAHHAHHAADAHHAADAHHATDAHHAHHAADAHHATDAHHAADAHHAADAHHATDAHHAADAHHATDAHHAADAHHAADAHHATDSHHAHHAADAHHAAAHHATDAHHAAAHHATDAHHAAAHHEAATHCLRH

SMILES	inhibition
O=C(O)c1c2nc3ccccc3c-2[nH]c2ccccc12	No inhibition
NC(=O)c1c2nc3ccccc3c-2[nH]c2ccccc12	No inhibition
c1ccc2nc3c(cc2c1)[nH]c1ccccc13 [QUINDOLINE]	No inhibition

target: T1, Histidine-rich protein PFHRP-II (Plasmodium falciparum); test: Inhibition of beta-hematin formation; Yes; assay type: functional; conditions: not given

SMILES	beta-hematin formation inhibition (yes/no)	inhibition
C[n+]1c2ccccc2cc2[nH]c3ccc(Br)cc3c21.[I-]	Inhibition	–
C[n+]1c2ccccc2cc2[nH]c3ccccc3c21 [CRYPTOLEPTINE IODIDE]	–	Inhibition
C[n+]1c2ccc(Br)cc2cc2[nH]c3ccc(Br)cc3c21.[I-]	Inhibition	–
C[n+]1c2ccccc2cc2[n-]c3c([N+](=O)[O-])cc([N+](=O)[O-])cc3c21	Inhibition	–
C[n+]1c2ccc(Br)cc2cc2[nH]c3ccccc3c21.[I-]	Inhibition	–
C[n+]1c2ccccc2cc2[n-]c3ccc([N+](=O)[O-])cc3c21	Inhibition	–
CCN(CC)CCCC(C)Nc1ccnc2cc(Cl)ccc12.O=P(O)(O)O.O=P(O)(O)O (centres undefined) [CHLOROQUINE PHOSPHATE]	Inhibition	–

test system: DLD-1; test: Cytotoxicity against DLD-1 cells when the drug is exposed for a time of 96 hrS; assay type: functional, cell-based; conditions: Homo sapiens, DLD-1, 96 h

SMILES	IC50
C[n+]1c2ccccc2cc2[nH]c3ccccc3c21 [CRYPTOLEPTINE IODIDE]	1.44 µM
CC(=O)Nc1ccc2[n-]c3cc4ccccc4[n+](C)c3c2c1	20.4 µM
C[n+]1c2ccc(Br)cc2cc2[nH]c3ccccc3c21.[I-]	2.29 µM

test system: Plasmodium falciparum; test: In vitro inhibitory activity against chloroquine-sensitive Plasmodium falciparum HB3; conditions: not given

SMILES	IC50
C[n+]1c2ccccc2cc2[nH]c3ccc(Br)cc3c21.[I-]	0.19 µM
C[n+]1c2ccccc2cc2[n-]c3c([N+](=O)[O-])cccc3c21	4.14 µM
CC(=O)Nc1ccc2[n-]c3cc4ccccc4[n+](C)c3c2c1	0.47 µM
C[n+]1c2ccccc2c(Cl)c2[nH]c3ccccc3c21	1.67 µM
C[n+]1c2ccc(Br)cc2cc2[nH]c3ccc(Br)cc3c21.[I-]	0.026 µM
C[n+]1c2ccccc2cc2[n-]c3c([N+](=O)[O-])cc([N+](=O)[O-])cc3c21	0.45 µM
C[n+]1c2ccc(Br)cc2cc2[nH]c3ccccc3c21.[I-]	0.45 µM
C[n+]1c2ccccc2cc2[n-]c3ccc([N+](=O)[O-])cc3c21	0.14 µM
